From ChEMBL document CHEMBL1155468, “Syntheses and evaluation of anticonvulsant profile and teratogenicity of novel amide derivatives of branched aliphatic carboxylic acids with 4-aminobenzensulfonamide” (J Med Chem, 2010)
The source made the active and inactive calls. No cut-off for these calls is given here.

How the values were obtained:
[1] = tested on: Mus musculus; experiment: Anticonvulsant activity in CF1 albino mouse assessed as inhibition of subcutaneous pentylenetetrazole-induced seizures at 300 mg/kg, ip after 0.5 hrs; format: functional, organism-based; design: dose 300 mg/kg
In short: (§1)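 Adult male CF no. 1 albino mice (18-25 g) dosed ip with compound suspended in 0.5% methylcellulose (0.01 mL/g). Convulsant: pentylenetetrazol dissolved in 0.9% saline as a 0.85% solution for mice, given subcutaneously.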

[2] = tested on: Mus musculus; experiment: Teratogenic effect in SWV mouse assessed as resorptions at 325 mg/kg, ip administered on morning of day 8 of gestation; format: toxicity, organism-based; design: dose 325 mg/kg, route intraperitoneal; conditions: in vivo
[3] = tested on: Mus musculus; experiment: Neurotoxicity in CF1 albino mouse assessed as motor impairment at 100 mg/kg, ip after 0.5 hrs; format: toxicity, organism-based; design: dose 100 mg/kg, route intraperitoneal; conditions: in vivo
[4] = tested on: Mus musculus; experiment: Anticonvulsant activity in CF1 albino mouse assessed as inhibition of maximal electroshock-induced seizures at 300 mg/kg, ip after 0.5 hrs; format: functional, organism-based; design: dose 300 mg/kg
In short: (§2)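 Test compounds suspended in 0.5% methylcellulose and given ip to adult male CF no. 1 albino mice (18-25 g) at 0.01 mL/g body weight before maximal electroshock challenge.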

[5] = tested on: Mus musculus; experiment: Neurotoxicity in CF1 albino mouse assessed as motor impairment at 100 mg/kg, ip after 4 hrs; format: toxicity, organism-based; design: dose 100 mg/kg, route intraperitoneal; conditions: in vivo
[6] = tested on: Mus musculus; experiment: Neurotoxicity in CF1 albino mouse assessed as motor impairment at 300 mg/kg, ip after 0.5 hrs; format: toxicity, organism-based; design: dose 300 mg/kg, route intraperitoneal; conditions: in vivo
[7] = tested on: Mus musculus; experiment: Anticonvulsant activity in CF1 albino mouse assessed as inhibition of maximal electroshock-induced seizures at 300 mg/kg, ip after 4 hrs; format: functional, organism-based; design: dose 300 mg/kg; in short: as §2
[8] = tested on: Mus musculus; experiment: Anticonvulsant activity in CF1 albino mouse assessed as inhibition of subcutaneous pentylenetetrazole-induced seizures at 30 mg/kg, ip after 0.5 hrs; format: functional, organism-based; design: dose 30 mg/kg; in short: as §1
[9] = tested on: Mus musculus; experiment: Neurotoxicity in CF1 albino mouse assessed as motor impairment at 300 mg/kg, ip after 4 hrs; format: toxicity, organism-based; design: dose 300 mg/kg, route intraperitoneal; conditions: in vivo
[10] = tested on: Mus musculus; experiment: Anticonvulsant activity in CF1 albino mouse assessed as inhibition of subcutaneous pentylenetetrazole-induced seizures at 300 mg/kg, ip after 4 hrs; format: functional, organism-based; design: dose 300 mg/kg; in short: as §1
[11] = tested on: Mus musculus; experiment: Neurotoxicity in CF1 albino mouse assessed as motor impairment at 30 mg/kg, ip after 0.5 hrs; format: toxicity, organism-based; design: dose 30 mg/kg, route intraperitoneal; conditions: in vivo
[12] = tested on: Mus musculus; experiment: Anticonvulsant activity in CF1 albino mouse assessed as inhibition of maximal electroshock-induced seizures at 100 mg/kg, ip after 0.5 hrs; format: functional, organism-based; design: dose 100 mg/kg; in short: as §2
[13] = tested on: Mus musculus; experiment: Neurotoxicity in CF1 albino mouse assessed as motor impairment at 30 mg/kg, ip after 4 hrs; format: toxicity, organism-based; design: dose 30 mg/kg, route intraperitoneal; conditions: in vivo
[14] = tested on: Mus musculus; experiment: Teratogenic effect in SWV mouse assessed as live fetuses at 325 mg/kg, ip administered on morning of day 8 of gestation; format: toxicity, organism-based; design: dose 325 mg/kg, route intraperitoneal; conditions: in vivo
[15] = tested on: Rattus norvegicus; experiment: Neurotoxicity in Sprague-Dawley rat assessed as motor impairment at 30 mg/kg, po after 0.25 to 4 hrs; conditions: in vivo
[16] = tested on: Rattus norvegicus; experiment: Anticonvulsant activity in Sprague-Dawley rat assessed as inhibition of maximal electroshock-induced seizures at 30 mg/kg, po after 30 mins
[17] = tested on: Mus musculus; experiment: Anticonvulsant activity in CF1 albino mouse assessed as inhibition of maximal electroshock-induced seizures at 30 mg/kg, ip after 0.5 hrs; format: functional, organism-based; design: dose 30 mg/kg; in short: as §2
[18] = tested on: Mus musculus; experiment: Anticonvulsant activity in CF1 albino mouse assessed as inhibition of subcutaneous pentylenetetrazole-induced seizures at 100 mg/kg, ip after 0.5 hrs; format: functional, organism-based; design: dose 100 mg/kg; in short: as §1
[19] = tested on: Mus musculus; experiment: Anticonvulsant activity in CF1 albino mouse assessed as inhibition of maximal electroshock-induced seizures at 30 mg/kg, ip after 4 hrs; format: functional, organism-based; design: dose 30 mg/kg; in short: as §2
[20] = tested on: Mus musculus; experiment: Anticonvulsant activity in CF1 albino mouse assessed as inhibition of subcutaneous pentylenetetrazole-induced seizures at 100 mg/kg, ip after 4 hrs; format: functional, organism-based; design: dose 100 mg/kg; in short: as §1
[21] = tested on: Mus musculus; experiment: Teratogenic effect in SWV mouse assessed as live fetuses at 164 mg/kg, ip administered on morning of day 8 of gestation; format: toxicity, organism-based; design: dose 164 mg/kg, route intraperitoneal; conditions: in vivo
[22] = tested on: Rattus norvegicus; experiment: Anticonvulsant activity in po dosed rat assessed as inhibition of maximal electroshock-induced seizures
[23] = tested on: Rattus norvegicus; experiment: Anticonvulsant activity in Sprague-Dawley rat assessed as inhibition of maximal electroshock-induced seizures at 30 mg/kg, po after 1 hr
[24] = organism: Rattus norvegicus; experiment: Protective index, ratio of TD50 for rat to ED50 for maximal electroshock-induced rat seizure model
[25] = tested on: Rattus norvegicus; experiment: Anticonvulsant activity in Sprague-Dawley rat assessed as inhibition of maximal electroshock-induced seizures at 30 mg/kg, po after 15 mins
[26] = tested on: Mus musculus; experiment: Anticonvulsant activity in CF1 albino mouse assessed as inhibition of subcutaneous pentylenetetrazole-induced seizures at 30 mg/kg, ip after 4 hrs; format: functional, organism-based; design: dose 30 mg/kg; in short: as §1
[27] = tested on: Mus musculus; experiment: Teratogenic effect in SWV mouse assessed as resorptions at 164 mg/kg, ip administered on morning of day 8 of gestation; format: toxicity, organism-based; design: dose 164 mg/kg, route intraperitoneal; conditions: in vivo
[28] = tested on: Mus musculus; experiment: Teratogenic effect in SWV mouse assessed as fetuses with neural tube deffects at 325 mg/kg, ip administered on morning of day 8 of gestation; format: toxicity, organism-based; design: dose 325 mg/kg, route intraperitoneal; conditions: in vivo
[29] = tested on: Mus musculus; experiment: Anticonvulsant activity in CF1 albino mouse assessed as inhibition of maximal electroshock-induced seizures at 100 mg/kg, ip after 4 hrs; format: functional, organism-based; design: dose 100 mg/kg; in short: as §2
[30] = tested on: Rattus norvegicus; experiment: Anticonvulsant activity in Sprague-Dawley rat assessed as inhibition of maximal electroshock-induced seizures at 30 mg/kg, po after 4 hrs
[31] = tested on: Mus musculus; experiment: Teratogenic effect in SWV mouse assessed as fetuses with neural tube deffects at 164 mg/kg, ip administered on morning of day 8 of gestation; format: toxicity, organism-based; design: dose 164 mg/kg, route intraperitoneal; conditions: in vivo
[32] = tested on: Mus musculus; experiment: Teratogenic effect in SWV mouse assessed as live fetuses at 486 mg/kg, ip administered on morning of day 8 of gestation; format: toxicity, organism-based; design: dose 486 mg/kg, route intraperitoneal; conditions: in vivo
In short: (§3)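 SWV inbred mice: two-month-old nulligravid females mated overnight with males and checked for vaginal plugs next morning; gestation onset taken as 10 p.m. the previous night. On gestation day 8.5 each dam got one ip injection, 0.55–2.7 mmol/kg, in 25% aqueous Cremophor EL (vehicle controls dosed alike), 10 μL/g body weight. Litters and implants tallied; resorptions and live fetuses reported as counts with percentages.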

[33] = tested on: Mus musculus; experiment: Teratogenic effect in SWV mouse assessed as fetuses with neural tube deffects at 294 mg/kg, ip administered on morning of day 8 of gestation; format: toxicity, organism-based; design: dose 294 mg/kg, route intraperitoneal; conditions: in vivo
In short: (§4)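 Two-month-old nulligravid SWV females were mated overnight and checked for vaginal plugs the next morning; gestation onset was set at 10 p.m. the previous night. On gestation day 8.5, each dam received a single ip injection (0.55-2.7 mmol/kg range) or vehicle (25% aqueous Cremophor EL) at 10 μL/g body weight. Litters were scored for implants, resorptions, live and dead fetuses, and fetuses with neural tube defects.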

[34] = tested on: Mus musculus; experiment: Teratogenic effect in SWV mouse assessed as fetuses with neural tube deffects at 486 mg/kg, ip administered on morning of day 8 of gestation; format: toxicity, organism-based; design: dose 486 mg/kg, route intraperitoneal; conditions: in vivo; in short: as §4
[35] = tested on: Mus musculus; experiment: Teratogenic effect in SWV mouse assessed as live fetuses at 148 mg/kg, ip administered on morning of day 8 of gestation; format: toxicity, organism-based; design: dose 148 mg/kg, route intraperitoneal; conditions: in vivo; in short: as §4
[36] = tested on: Mus musculus; experiment: Teratogenic effect in SWV mouse assessed as resorptions at 148 mg/kg, ip administered on morning of day 8 of gestation; format: toxicity, organism-based; design: dose 148 mg/kg, route intraperitoneal; conditions: in vivo; in short: as §3
[37] = tested on: Mus musculus; experiment: Teratogenic effect in SWV mouse assessed as resorptions at 729 mg/kg, ip administered on morning of day 8 of gestation; format: toxicity, organism-based; design: dose 729 mg/kg, route intraperitoneal; conditions: in vivo; in short: as §3
[38] = tested on: Mus musculus; experiment: Teratogenic effect in SWV mouse assessed as resorptions at 486 mg/kg, ip administered on morning of day 8 of gestation; format: toxicity, organism-based; design: dose 486 mg/kg, route intraperitoneal; conditions: in vivo; in short: as §3
[39] = tested on: Mus musculus; experiment: Teratogenic effect in SWV mouse assessed as live fetuses at 729 mg/kg, ip administered on morning of day 8 of gestation; format: toxicity, organism-based; design: dose 729 mg/kg, route intraperitoneal; conditions: in vivo; in short: as §3
[40] = tested on: Mus musculus; experiment: Teratogenic effect in SWV mouse assessed as fetuses with neural tube deffects at 148 mg/kg, ip administered on morning of day 8 of gestation; format: toxicity, organism-based; design: dose 148 mg/kg, route intraperitoneal; conditions: in vivo; in short: as §4
[41] = tested on: Rattus norvegicus; experiment: Anticonvulsant activity in Sprague-Dawley rat assessed as inhibition of maximal electroshock-induced seizures at 30 mg/kg, po after 2 hrs
[42] = tested on: Mus musculus; experiment: Teratogenic effect in SWV mouse assessed as resorptions at 294 mg/kg, ip administered on morning of day 8 of gestation; format: toxicity, organism-based; design: dose 294 mg/kg, route intraperitoneal; conditions: in vivo; in short: as §3
[43] = tested on: Mus musculus; experiment: Teratogenic effect in SWV mouse assessed as live fetuses at 294 mg/kg, ip administered on morning of day 8 of gestation; format: toxicity, organism-based; design: dose 294 mg/kg, route intraperitoneal; conditions: in vivo; in short: as §4

Row | Structure (SMILES) | Activity [1] | Activity [2] [%] | Activity [3] | Activity [4] | Activity [5] | Activity [6] | Activity [7] | Activity [8] | Activity [9] | Activity [10] | Activity [11] | Activity [12] | Activity [13] | Activity [14] [%] | Activity [17] | Activity [19] | Activity [20] | ED50 [22] [mg/kg] | Activity [23] | Activity [26] | other results
1 | CCCC(C(=O)Nc1ccc(S(N)(=O)=O)cc1)C(C)C (configuration not stated) | inactive | 35.4 | Non-toxic | Active | Non-toxic | Non-toxic | Active | inactive | Non-toxic | inactive | Non-toxic | inactive | Non-toxic | 64.6 | inactive | inactive | inactive | 41.5 | Active | inactive | Activity [15]: Non-toxic; Activity [16]: inactive; Activity [18]: inactive; Activity [21]: 100%; Ratio TD50/ED50 [24]: >12; Activity [25]: inactive; Activity [27]: 10.3%; Activity [28]: 2%
2 | CCCCC(CC)C(=O)Nc1ccc(S(N)(=O)=O)cc1 (configuration not stated) | – | 74.2 | Non-toxic | Active | Non-toxic | – | Active | inactive | – | inactive | Non-toxic | Active | Non-toxic | 25.8 | inactive | inactive | inactive | 23.9 | Active | inactive | Activity [29]: Active; Activity [15]: Non-toxic; Activity [16]: inactive; Activity [30]: Active; Activity [31]: 5.2%; Activity [21]: 80.8%; Ratio TD50/ED50 [24]: >21; Activity [25]: inactive; Activity [27]: 19.2%; Activity [28]: 14.7%
3 | CCCC(C)C(=O)Nc1ccc(S(N)(=O)=O)cc1 (configuration not stated) | inactive | – | Non-toxic | Active | Non-toxic | Non-toxic | Active | inactive | Non-toxic | inactive | Non-toxic | inactive | Non-toxic | – | inactive | inactive | inactive | 10.8 | Active | inactive | Activity [32]: 41.7%; Activity [33]: 5.6%; Activity [34]: 17%; Activity [18]: inactive; Activity [30]: Active; Activity [35]: 90%; Activity [36]: 10%; Activity [37]: 92.5%; Activity [38]: 58.3%; Activity [39]: 7.5%; Activity [40]: 3.2%; Activity [41]: Active; Activity [42]: 34.8%; Activity [43]: 65.2%
